Results gathered from unrelated publications.
Lines come from different studies, so protocols differ.
Target: Vascular endothelial growth factor receptor 2 (KDR, Homo sapiens, UniProt P35968)

SMILES	test	setting	endpoint	value
COc1ccc2oc(-c3ccc4nc(N)oc4c3)c/c(=N\c3ccccc3NC(=O)CCN)c2c1	binding	1 µM	remaining binding	103%
C#Cc1cnc(Nc2ccnc(CO)c2)nc1Nc1ccccc1S(C)(=O)=NC#N (stereo not shown)	cell-free assay	1 µM	remaining signal	41%
CO[C@@H]1[C@H](N(C)C(=O)c2ccccc2)C[C@H]2O[C@]1(C)n1c3ccccc3c3c4c(c5c6ccccc6n2c5c31)C(=O)NC4	enzyme activity, inhibitor	1 µM	inhibition	67%
O=C(O)[C@H]1O[C@@H](Oc2cc(O)c3c(=O)cc(-c4ccc(O)c(O)c4)oc3c2)[C@H](O)[C@@H](O)[C@@H]1O	enzyme activity, inhibitor, TR-FRET	40 µM	inhibition	83.9%
COc1ccc2[nH]c3c4[nH]c5ccc(OC)cc5c4c4c(c3c2c1)C(=O)NC4=O	binding, competition with immobilised ligand	1 µM	remaining binding	59%
C[C@@H]1O[C@@H](O[C@H]2[C@H](Oc3cc(O)c4c(=O)cc(-c5ccc(O)cc5)oc4c3)O[C@H](CO)[C@@H](O)[C@@H]2O)[C@H](O)[C@H](O)[C@H]1O	enzyme activity, inhibitor, TR-FRET	40 µM	inhibition	8.3%
Cc1ccc(NC(=O)c2ccnc(C(F)(F)F)c2)cc1-c1cc(OCCO)nc(N2CCOCC2)c1	binding, competition with immobilised ligand	1 µM	remaining binding	85%
N#Cc1ccc(NC(=O)Nc2ccccc2)cc1	cell-free assay, competition with immobilised ligand	25 µM	remaining binding	96%
CCCCC(=O)Nc1ccc(-c2ccc3ncn(CCC)c(=O)c3c2)cn1	binding, competition with immobilised ligand	0.5 µM	remaining binding	95%
CC#CC(=O)N1CCC[C@H]1c1nc(-c2ccc(C(=O)Nc3ccccn3)cc2)c2c(N)nccn12	enzyme activity, inhibitor	1 µM	inhibition	0%
